Compound activity deposited in PubChem by several laboratories.
A selection: hits, their analogues and other compounds. The true share with any hit is near 3.1%.
MEKK2wt PB1 HTS: raises or lowers MEK5 binding to wildtype human MEKK2 PB1 domain; binding response (% of control), % at 10 µM; bead flow cytometry, Alexa488-MEK5 binding to MEKK2 WT; actives lie on both sides; Q9Y2U5; AID 1531; hit rate 1.1% among 290,000; in the data active = binding response below about 67% or above about 130%
MEKK2mut PB1 HTS: signal of MEK5 binding to mutant human MEKK2 PB1 domain; bead flow cytometry, Alexa488-MEK5 binding to MEKK2 mutant; percent response, % at 10 µM; hit rate 0.35% among 290,000; in the data active = percent response above about 24%, passing the limit was not always enough
UBC13 inh: inhibitors of human UBC13 polyubiquitin chain formation; inhibition, % at 20 µM; hit rate 0.47% among 330,000; TR-FRET; in the data active = inhibition above about 45%, passing the limit was not always enough
MEKK3 PB1 HTS: modulators (inhibitors or enhancers) of MEK5 binding to human MEKK3 PB1 domain; hit rate 1.4% among 290,000; binding response (% of control), % at 10 µM; Q99759; AID 1529; bead-based flow cytometry, Alexa488-MEK5 binding to MEKK3; actives lie on both sides; 0 = blocked by unlabeled MEK5, 100 = vehicle;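 active = binding response more than 3 SD above or below the average of its plate-row segment, actives on both sides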;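 note: Alexa488 bead fluorescence after subtracting the streptavidin-only scavenger bead signal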
PREPL inhibitor: inhibits the human prolyl oligopeptidase-like enzyme; recombinant PREPL, fluorescence polarization activity-based probe; hit rate 0.68% among 320,000; Q4J6C6; inhibition, % at 5.96 µM; AID 2751; in the data active = inhibition above about 43%;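 note: 0% = enzyme with DMSO and 100% = wells lacking enzyme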
Target sequence (Q4J6C6 whole entry, looked up): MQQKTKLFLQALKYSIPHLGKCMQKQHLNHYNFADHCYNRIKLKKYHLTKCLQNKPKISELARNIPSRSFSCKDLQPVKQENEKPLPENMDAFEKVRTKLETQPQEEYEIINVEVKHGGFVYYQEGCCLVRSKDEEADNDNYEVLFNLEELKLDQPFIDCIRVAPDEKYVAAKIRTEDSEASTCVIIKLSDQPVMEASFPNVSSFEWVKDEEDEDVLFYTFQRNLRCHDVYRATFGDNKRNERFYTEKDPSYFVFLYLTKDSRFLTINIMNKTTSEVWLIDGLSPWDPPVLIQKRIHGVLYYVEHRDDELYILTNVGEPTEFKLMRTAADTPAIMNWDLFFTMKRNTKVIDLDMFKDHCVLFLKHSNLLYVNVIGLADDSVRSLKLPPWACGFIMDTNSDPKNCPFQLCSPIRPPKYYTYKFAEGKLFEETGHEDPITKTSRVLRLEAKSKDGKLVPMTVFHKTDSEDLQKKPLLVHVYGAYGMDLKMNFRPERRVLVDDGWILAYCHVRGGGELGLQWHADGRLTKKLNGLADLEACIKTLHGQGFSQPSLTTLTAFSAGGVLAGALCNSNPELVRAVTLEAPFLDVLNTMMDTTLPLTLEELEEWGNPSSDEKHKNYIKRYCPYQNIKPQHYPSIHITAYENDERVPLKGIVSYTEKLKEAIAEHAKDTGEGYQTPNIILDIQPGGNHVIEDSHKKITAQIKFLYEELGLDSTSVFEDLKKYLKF
Apaf1 inhib: human Apaf-1 inhibition | O14727 | reconstituted apoptosome caspase-3 activity, DEVD-Rh110 fluorescence | inhibition, % at 20 µM | hit rate 0.71% among 330,000 | AID 489030; active = inhibition of at least 40% at 20 µM;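 note: plate controls were DMSO wells for no effect and DEVD-CHO caspase inhibitor wells for full effect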
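Material: reconstituted apoptosome with Apaf-1, cytochrome c, caspase-9, procaspase-3, dATP; medium: pH 7.5 Hepes buffer with CHAPS, BSA, DTT; also added: cytochrome c and DEVD-Rh110 substrate; timing: 30 min plus 50 min, RT; signal: Rh110 fluorescence intensity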
MEKK2wt confirm: raises or lowers MEK5 binding to wildtype human MEKK2, retest; binding response (% of control), % at 10 µM; bead flow cytometry, Alexa488-MEK5 binding to MEKK2 WT; actives lie on both sides; hit rate 2.4% among 5,900; AID 1892; shares compounds with MEKK3 PB1 HTS; in the data active = binding response below about 16% or above about 210%; inactive = in between
MEKK2mut confirm: signal of MEK5 binding to mutant human MEKK2, retest | shares compounds with MEKK3 PB1 HTS | percent response, % at 10 µM | bead flow cytometry, Alexa488-MEK5 binding to MEKK2 mutant | hit rate 2% among 5,900; in the data active = percent response mostly above about 71%, no sharp cut-off; inactive = mostly below about 38%;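 note: higher means compound restores mutant binding toward wildtype level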
MEKK3 confirm: MEKK3-MEK5 PB1 inhibition, single concentration confirmation. bead flow cytometry, Alexa488-MEK5 binding to MEKK3; hits give low values. binding response (% of control), % at 10 µM. shares compounds with MEKK3 PB1 HTS. AID 1894. hit rate 1.8% among 5,900;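 active = binding response below 72% of control, or above a set upper limit, though filed actives all read lower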;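 note: 100% = DMSO only wells and 0% = binding blocked by excess unlabeled MEK5; lower values mean stronger disruption of MEK5 binding to MEKK3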
Numbers without * were called inactive; [ ] = remark or other dose.

What do the screens show for `COc1ccc(/C=N/NC(=O)CCn2cnc(-c3ccccc3)c2-c2ccccc2)cc1OC`?
MEKK2wt PB1 HTS: 98; MEKK2mut PB1 HTS: 0; UBC13 inh: 14; MEKK3 PB1 HTS: 64*[inhibitor]; PREPL inhibitor: 7; Apaf1 inhib: 14; MEKK2wt confirm: 75; MEKK2mut confirm: -15; MEKK3 confirm: 72

How did O=C(O)c1ccc(-c2nnc(-c3ccccc3)o2)cc1 do in these assays?
MEKK2wt PB1 HTS: 98; MEKK2mut PB1 HTS: 4; UBC13 inh: 7; MEKK3 PB1 HTS: 98; PREPL inhibitor: -6; Apaf1 inhib: -1

How did Cc1ccc2c(c1)N(C(C)C(=O)NCc1ccc3c(c1)OCO3)C(=O)CO2 (centres undefined) do in these assays?
MEKK2wt PB1 HTS: 29*[inhibitor]; MEKK2mut PB1 HTS: -14; UBC13 inh: 6; MEKK3 PB1 HTS: 30*[inhibitor]; PREPL inhibitor: 5; Apaf1 inhib: -23; MEKK2wt confirm: 130; MEKK2mut confirm: 12; MEKK3 confirm: 107

How did COc1ccc(OC)c(S(=O)(=O)NC(N)=NCCc2ccccc2)c1 do in these assays?
MEKK2wt PB1 HTS: 107; MEKK2mut PB1 HTS: 5; UBC13 inh: 5; MEKK3 PB1 HTS: 103; PREPL inhibitor: 3; Apaf1 inhib: 10

How did Cc1nc(C(=O)Nc2cc(F)cc(Cl)c2)sc1C1(C)CC(c2ccccc2)=NO1 (centres undefined) do in these assays?
MEKK2wt PB1 HTS: 101; MEKK2mut PB1 HTS: 1; UBC13 inh: 4; MEKK3 PB1 HTS: 104; PREPL inhibitor: -7; Apaf1 inhib: 8

How did COc1cc2ccccc2cc1C(=O)NC1CCC(C)CC1 (centres undefined) do in these assays?
UBC13 inh: -8; PREPL inhibitor: 1; Apaf1 inhib: 15

What do the screens show for `CCOC(=O)Cn1nc(C)n(-c2cccc(Cl)c2)c1=O`?
MEKK2wt PB1 HTS: 100; MEKK2mut PB1 HTS: 0; UBC13 inh: -5; MEKK3 PB1 HTS: 102; PREPL inhibitor: 6; Apaf1 inhib: 5

How did Cn1c(NCc2ccco2)nc2ccccc21 do in these assays?
MEKK2wt PB1 HTS: 25*[inhibitor]; MEKK2mut PB1 HTS: -22; UBC13 inh: -14; MEKK3 PB1 HTS: 16*[inhibitor]; PREPL inhibitor: 5; Apaf1 inhib: -4; MEKK2wt confirm: 110; MEKK2mut confirm: 15; MEKK3 confirm: 113

How did O=C(O)CNC(=S)NCc1ccccc1 do in these assays?
MEKK2wt PB1 HTS: 103; MEKK2mut PB1 HTS: 0; UBC13 inh: -13; MEKK3 PB1 HTS: 101; PREPL inhibitor: -10; Apaf1 inhib: -2

Results for COc1ccc(C(CNC(=O)c2cc(S(=O)(=O)N3CCN(c4ccccc4)CC3)ccc2Cl)N(C)C)cc1 (centres undefined) ?
UBC13 inh: 31; PREPL inhibitor: 27; Apaf1 inhib: 35

Results for COc1ccccc1CNC(=O)Cc1csc(NC(=O)Nc2ccccc2OC)n1 ?
UBC13 inh: 1; PREPL inhibitor: -17; Apaf1 inhib: 23

What do the screens show for `COc1ccc(CCN2C(=O)CCC2(C)C(=O)NC2CCCC2)cc1OC` (centres undefined)?
MEKK2wt PB1 HTS: 45*[inhibitor]; MEKK2mut PB1 HTS: -16; UBC13 inh: 11; MEKK3 PB1 HTS: 35*[inhibitor]; PREPL inhibitor: 2; Apaf1 inhib: -26; MEKK2wt confirm: 101; MEKK2mut confirm: -1; MEKK3 confirm: 100

How did Cc1nn(CC2CC2)c(=O)n1-c1cccc(Cl)c1 do in these assays?
MEKK2wt PB1 HTS: 133; MEKK2mut PB1 HTS: 5; UBC13 inh: -14; MEKK3 PB1 HTS: 154*; PREPL inhibitor: 16; Apaf1 inhib: -2; MEKK2wt confirm: 97; MEKK2mut confirm: -5; MEKK3 confirm: 98

Results for O=c1oc2ccccc2c(NCc2ccccc2F)c1[N+](=O)[O-] ?
MEKK2wt PB1 HTS: 105; MEKK2mut PB1 HTS: -1; UBC13 inh: -20; MEKK3 PB1 HTS: 136*; PREPL inhibitor: 5; Apaf1 inhib: 36; MEKK2wt confirm: 115; MEKK2mut confirm: 9; MEKK3 confirm: 107

Results for Cc1ccc(S(=O)(=O)N2CCCOC2)cc1 ?
MEKK2wt PB1 HTS: 84; MEKK2mut PB1 HTS: -8; UBC13 inh: 2; MEKK3 PB1 HTS: 79*[inhibitor]; PREPL inhibitor: 2; Apaf1 inhib: -13; MEKK2wt confirm: 105; MEKK2mut confirm: 8; MEKK3 confirm: 102

Results for CCOc1ccc(/C=C/C(=O)NCCc2ccc(OC)c(OC)c2)cc1 ?
MEKK2wt PB1 HTS: 109; MEKK2mut PB1 HTS: 1; UBC13 inh: -5; MEKK3 PB1 HTS: 147*; PREPL inhibitor: 2; Apaf1 inhib: -1; MEKK2wt confirm: 102; MEKK2mut confirm: -3; MEKK3 confirm: 99

How did CCN1/C(=C/c2ccc3cccc(C)c3[n+]2CC)Sc2ccccc21 do in these assays?
MEKK2wt PB1 HTS: 40*[inhibitor]; MEKK2mut PB1 HTS: -27; UBC13 inh: inactive; MEKK3 PB1 HTS: 73; PREPL inhibitor: 60*; Apaf1 inhib: 14; MEKK2wt confirm: 62; MEKK2mut confirm: -21; MEKK3 confirm: 95

What do the screens show for `O=C(CNc1cccc([N+](=O)[O-])c1)N1CCN(S(=O)(=O)c2ccc(Cl)cc2)CC1`?
UBC13 inh: 0; Apaf1 inhib: -5

Results for Clc1ccc(OCCCN2CCc3ccccc3C2)c(Br)c1 ?
MEKK2wt PB1 HTS: 134*; MEKK2mut PB1 HTS: 20; UBC13 inh: 9; MEKK3 PB1 HTS: 105; PREPL inhibitor: 19; Apaf1 inhib: 16; MEKK2wt confirm: 102; MEKK2mut confirm: -1; MEKK3 confirm: 101

What do the screens show for `Cc1cc(-c2nn(-c3ccccc3F)cc2CN2CCC(O)CC2)c(C)s1`?
MEKK2wt PB1 HTS: 108; MEKK2mut PB1 HTS: 2; UBC13 inh: 16; MEKK3 PB1 HTS: 99; PREPL inhibitor: -6; Apaf1 inhib: 5

Results for O=c1cc(CSc2ccc(Cl)cc2)nc(-c2ccncc2)[nH]1 ?
MEKK2wt PB1 HTS: 100; MEKK2mut PB1 HTS: -5; UBC13 inh: -6; MEKK3 PB1 HTS: 102; PREPL inhibitor: -10; Apaf1 inhib: -1
